SMILES strings stand for the structures. About 1,400 (0.39%) of roughly 360,000 compounds were called active. Only a selection was taken, and actives are over-represented in it overall. A number with no mark means an inactive call.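 Rule for the calls: active = pattern-corrected inhibition above about 35%, with an unprinted fluorescence ratio check between 0.5 and 1.5 (limit read from the data, passing the limit was not always enough); inactive = the rest.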

The test deals with COP9 signalosome complex subunit 5 (Homo sapiens) (UniProt Q92905). As to the kind of experiment: inhibitors of CSN-mediated cullin deneddylation, primary screen, biochemical, fluorescence polarization, uHTS (AID 651999).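 Note: 0% = enzyme with substrate and 100% = substrate without enzyme.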 Particulars: Purified CSN, SCF-Nedd8-OG deneddylation, at 12.5 µM, stronger effect = higher value. In outline: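 Test system: Human Csn5 produced in HEK293T cells | Compound: 12.5 µM single point | Times: 90 min, room temperature | Signal: Fluorescence polarization readout | Read-out basis: % inhibition of substrate cleavage by Csn5 | Controls: no-enzyme wells high, enzyme-with-substrate wells low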
COP9 signalosome complex subunit 5 (Homo sapiens), sequence (Q92905 whole entry, looked up, one chain of several): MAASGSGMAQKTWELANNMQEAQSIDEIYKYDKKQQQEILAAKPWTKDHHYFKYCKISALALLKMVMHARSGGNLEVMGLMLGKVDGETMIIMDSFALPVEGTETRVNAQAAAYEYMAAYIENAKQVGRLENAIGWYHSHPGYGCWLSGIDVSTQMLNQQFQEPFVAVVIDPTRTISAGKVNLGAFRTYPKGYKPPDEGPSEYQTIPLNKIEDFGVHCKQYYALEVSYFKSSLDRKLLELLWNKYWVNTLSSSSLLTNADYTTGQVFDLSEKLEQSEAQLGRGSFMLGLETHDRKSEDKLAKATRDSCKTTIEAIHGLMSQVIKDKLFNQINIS
(In fluorescence polarisation assays a small probe gives low polarisation when free and higher when bound to something large.)
The term inhibition denotes the drop in the measured response relative to a control, in per cent. Turning to `C=CCN(c1ccc(Cl)cc1)S(=O)(=O)c1cccc(C(=O)OCC(=O)N(C)C)c1`, the inhibition is -4.63%.

For `Cc1ccc(-c2nc3c(C)cc(Br)cn3c2Cc2ccccc2)cc1`, the inhibition is -3.35%. As for `CN1/C(=c2/s/c(=C3/C(=O)N(c4ccccc4)NC3=Nc3ccccc3)n(C)c2=O)C(C)(C)c2ccccc21`, the inhibition is 41.7% (active). The same measure for `CCCNC(=O)c1ccc(N2CCC3(CC2)CC(c2cccc(Br)c2)=NO3)c(NC(=O)c2ccco2)c1`: -1.32%.

In the case of `Cc1nc(SCC(=O)NC2CCCCC2C)c(C#N)c(C)c1C` (stereo not drawn), the inhibition is 0.75%. The value for `CCC(C)[C@@H](C(=O)N1CCNCC1)n1cc(CCCCN)nn1` (stereo partly drawn) was -2.15%. For `NC(=O)c1c(NC(=O)CSc2nnc(-c3ccco3)n2N)sc2c1CCCC2`, the inhibition was 10.7%.

On to `COc1ccc(NC2=CC(=S)NC(C)(C)C2)cc1`, for which the inhibition is 42.9% (active).

For `Cc1noc(NS(=O)(=O)c2ccc(N3CC(O)=C(c4ccccc4)C3=N)cc2)c1C`, the inhibition is 2.49%. As to `CC(C)(C)C1C/C(=C/c2ccco2)C(=O)/C(=C/c2ccco2)C1` (stereo not drawn), the inhibition is 41.2% (active). For the compound `CN(C)N=Nc1ccc2nc[nH]c2c1`, the inhibition is -1.48%. The same measure for `O=C(COC(=O)C1CCCCC1)Nc1ccc([N+](=O)[O-])cc1`: -5.15%. The same measure for `Cc1cccc(OCC(=O)NCCNC(=O)c2cccnc2)c1`: 0.16%; for `O=C(Oc1c(-c2ccco2)oc2ccccc2c1=O)c1cccnc1`: -1.72%; for `Oc1ccc(N=Cc2c(O)ccc3ccccc23)cc1`: 58.2% (active). The same measure for `Cc1nc([N+](=O)[O-])cn1CC(=O)Nc1ccc2c(c1)OCO2`: -0.35%.

As to `O=C(CC[C@H]1O[C@@H](n2ccc(=O)[nH]c2=O)[C@H](O)[C@@H]1O)N[C@H](Cc1ccccc1)C(=O)NCc1ccco1`, the inhibition was -1.91%. The same measure for `Cc1ccc(NC(=O)COc2ccc(/C=N\NC(=O)c3cccnc3)cc2)cc1C`: 158% (active); for `COc1ccc(CCN(Cc2cc3cccc(C)c3[nH]c2=O)C(=O)N2CCCC2)cc1OC`: 2.45%.

Turning to `N#Cc1cc([N+](=O)[O-])ccc1Oc1cccc(/C=N/NC(=O)c2ccc(Cl)cc2)c1`, the inhibition was 1.22%. The value for `CC(NC(=O)C(=O)N/N=C/c1ccc(Cl)cc1)c1ccccc1` (stereo not drawn) was -2.35%. The same measure for `COc1ccc2c(c1)c(=Cc1ccc(N(C)C)cc1)c1cc(-c3ccccc3)[n+](C)n12`: 61.6% (active). `CCN(/N=C/c1ccc(N(C)C)cc1)c1nc2ccccc2[nH]1`: the inhibition is -1.85%. Consider `CCc1c(O)nc(SCC(=O)Nc2ccccc2)n(C(C)CC)c1=O` (stereo not drawn), for which the inhibition was 2.98%.

Consider `CCOc1ccc(NC(=O)CN(C)CC(=O)NC(C)c2ccccc2)cc1OCC` (stereo not drawn), for which the inhibition is 2.1%. For the compound `COc1ccc(NC(=O)C2CCC(CNc3c(N4CCCCC4)c(=O)c3=O)CC2)c(OC)c1` (stereo not drawn), the inhibition was 1.79%. Turning to `Cc1cc(O)c(Sc2ccccc2)c(=O)o1`, the inhibition was 0.39%. The value for `COc1cc(CN(C)Cc2nc3cc(C(F)(F)F)ccc3c(=O)[nH]2)ccc1OC(F)F` was 5.3%. `CCOc1cc(CNn2c(C)nnc2SCC(=O)NC(C)(C)C)ccc1OCC(=O)NC(C)(C)C`: the inhibition was 2.06%. As for `CC[n+]1cc(C)ccc1/C=C/c1ccc(N(C)C)cc1`, the inhibition is 35.4% (active). For `CCn1c(SCC(=O)Nc2ccc(Br)cc2)nc2sc3c(c2c1=O)CCN(C)C3`, the inhibition was 3.55%. The value for `C=CC(=O)Nc1ccc(Nc2ccnc(Nc3ccc(N4CCN(C)CC4)cc3)n2)cc1` was 103% (active); that for `CCOC(=O)CN(C)S(=O)(=O)c1ccc(-c2cc(C(=O)OC)sc2C(F)(F)F)cc1` was 1.34%. `CCOC(=O)[C@]12CCCC=C1N(CCC1=CCCCC1)C(=O)[C@H](CC(=O)N1CCN(C(=O)c3ccco3)CC1)C2`: the inhibition is -3.01%.

As for `CC(=O)Nc1cc(-c2ccc(N3CCN(C)CC3)cc2)cn2c(-c3ccc(F)cc3)cnc12`, the inhibition is 9.21%. As for `CCN1/C(=C\c2ccc3ccccc3[n+]2CC)Sc2cc(C)ccc21`, the inhibition was 62.2% (active).

`CC1CCN(S(=O)(=O)c2ccc(S(=O)(=O)NCc3ccco3)cc2)CC1`: the inhibition was 0.01%. For `Cc1c(C(=O)NCCN2C(=O)S/C(=C\c3cccs3)C2=O)cccc1[N+](=O)[O-]`, the inhibition was -3.22%.

For the compound `Cc1sc2ncnc(SCC(=O)NC3CCS(=O)(=O)C3)c2c1C` (stereo not drawn), the inhibition is -1.73%. Regarding `CCN(C(=O)Cc1c(C(=O)O)n(CC)c2ccccc12)c1ccccc1C`, the inhibition is -2.24%.

On to `O=C(CC1SC(N2CCOCC2)=NC1=O)Nc1ccccc1F` (stereo not drawn), for which the inhibition was -4.57%. The value for `O=C(Nc1cccnc1)c1cc2cc(Br)ccc2oc1=O` was 5.43%; that for `C#CCOCCOCCOCCNc1nc(N2CCN(C(=O)CCCCCCCCCCNC(=O)Cn3cc(CCCCCN)nn3)CC2)nc(N2CCN(C(=O)CCCCCCCCCCNC(=O)[C@H](CO)n3cc(CCCSC)nn3)CC2)n1` was 89% (active).

For `CCC(CC)C(=O)Nc1cccc(C(=O)N2CCCC2)c1`, the inhibition is 2.19%. `Cc1cc(Br)cn2c(Cc3ccsc3)c(-c3ccc(C#N)cc3)nc12`: the inhibition was 77.2% (active). The value for `COc1ccc(C)cc1NC(=O)c1cc(-c2ccccc2)nc2c1cnn2C(C)C` was -2.82%; that for `Cc1ccc(CNS(=O)(=O)c2ccc3c(c2)N(C)CCO3)cc1` was -2.61%. The value for `Cc1cc(F)ccc1S(=O)(=O)Nc1ncnc2scc(-c3ccc(F)cc3)c12` was 0.77%; that for `CSCc1ccc(C(=O)Nc2cc(C)cc(C)c2)cc1` was -3.14%; that for `O=C(CCN1C(=O)/C(=C/c2cccs2)SC1=S)NNC(=O)c1cccc(O)c1` was 51.4% (active).

As to `CN(CC(=O)NC1CCCCC1)S(=O)(=O)c1cccc2cccnc12`, the inhibition is -6.5%. As to `CCC(C)NC(=O)N[C@@H](CCSC)C(=O)O` (stereo partly drawn), the inhibition is -1.26%. The same measure for `COC(=O)c1ccc(CN2CCN(CCCc3ccccc3)C(CCO)C2)cc1` (stereo not drawn): -2.91%; for `O=C(COc1ccc([N+](=O)[O-])cc1)Nc1ccc(N2CCCC2)cc1`: 45.2% (active); for `CSCCC(NS(=O)(=O)c1ccc(C)cc1)C(=O)N(C)CC(=O)Nc1ccccc1Br` (stereo not drawn): 1.95%. The value for `CCc1ccc(CNC(=O)CCc2nc(-c3cccs3)no2)cc1` was 90.8% (active); that for `CC(=O)c1cc(NC(=O)c2ccccc2)c(=O)oc1/C=C/N(C)C` was 55.4% (active). The same measure for `O=C(COc1ccc(S(=O)(=O)N2CCCCC2)cc1)NCc1ccccn1`: -4.23%; for `COc1cc(C=NC2CCCCC2)ccc1O`: 4.95%. `Cc1noc(C)c1S(=O)(=O)N(C)C[C@H]1Oc2ccc(NC(=O)C3CCCCC3)cc2C(=O)N([C@H](C)CO)C[C@@H]1C`: the inhibition was -5.26%.

With `O=C(C(=O)N1CCc2ccccc2C1)c1c[nH]c2ccccc12`, the inhibition was 3.61%. The same measure for `O=C(CCC(=O)N1CCCC1)Nc1ccc([N+](=O)[O-])cc1`: -2.97%. The value for `CCc1nc2ccc(C(=O)N(C)CCN(C)C)cn2c1N(CC)CCOC` was -0.82%. Consider `COCCCn1c(C(=O)NC2CCCCC2)cc2c(=O)n3cccc(C)c3nc21`, for which the inhibition is -3.61%. Consider `COc1ccc(CCc2nc(-c3cccs3)no2)cc1`, for which the inhibition was 1.58%.

As to `CC(=O)Nc1ccc(C(=O)NNC(=O)CCCCC(=O)NNC(=O)c2ccc(NC(C)=O)cc2)cc1`, the inhibition is 2.24%. As to `COC1=C/C(=C/c2c(N)n3nc(CC(=O)N4CCOCC4)sc3nc2=O)C=CC1=O`, the inhibition was 16.1%. On to `C#CCOCCOCCOCCNc1nc(N2CCN(C(=O)C(Cc3ccc(O)cc3)n3cc(C(N)CC(C)C)nn3)CC2)nc(N2CCN(C(=O)C(Cc3ccc(O)cc3)n3cc(C(N)C(C)CC)nn3)CC2)n1` (stereo not drawn), for which the inhibition was 0.38%.

For `Cc1cccc(NC(=O)C2CC(=O)OC23CCCC3)c1` (stereo not drawn), the inhibition is -1.93%. As for `COc1ccc(C2OCC3(CO2)SC(=O)NC3=O)cc1OC` (stereo not drawn), the inhibition was -7.79%. As for `O=C(Nc1cc2c3c(c1)C1CCCC1CN3CC1CCCC21)c1ccc([N+](=O)[O-])cc1` (stereo not drawn), the inhibition is -4.37%. In the case of `COc1cc(/C=C2/C(=O)NN(c3cccc(Cl)c3)C2=O)cc(Br)c1O`, the inhibition is 44.4% (active). For `C=CCSc1nc2c(c(=O)[nH]1)C(C(C)C)C(C#N)=C(N)O2` (stereo not drawn), the inhibition is -4.61%.

As to `O=C(Nc1ccc(C2CC2(Cl)Cl)cc1)c1cccc([N+](=O)[O-])c1` (stereo not drawn), the inhibition was -0.73%. The value for `CS(=O)(=O)c1ccc(-c2nnn(CC(=O)Nc3ccc4c(c3)OCCO4)n2)cc1` was 0.36%. The same measure for `FC(F)(F)c1ccccc1Cc1c(-c2ccccc2)nc2c3ccccc3ccn12`: 3.57%; for `CCCCCN(C(=O)CCC(=O)OCC(=O)NCc1ccc(OC)cc1)c1c(N)n(CCCC)c(=O)[nH]c1=O`: 4.14%; for `CCN(CC)C(=O)CSc1nnc(-c2ccc(S(=O)(=O)NCc3ccccc3Cl)cc2)o1`: -2.99%.

For `Cc1cc(N(C)C)cc(C)[n+]1[O-]`, the inhibition was -2.98%.

As to `CCCn1c(C)cc(-c2csc(NC(=O)CCc3nc4ccccc4c(=O)[nH]3)n2)c1C`, the inhibition is 5.04%. Turning to `O=C(CN1C(=O)CCS(=O)(=O)c2ccccc21)NCc1ccc(F)cc1`, the inhibition is 2.38%.

With `CCCSc1nc2sc3c(c2c(=O)n1-c1ccc(OC)cc1)CCN(C)C3`, the inhibition was 7.27%. The same measure for `COc1cccc(CN(C)CC(=O)Nc2sc3c(c2C#N)CCC3)c1`: 4.05%; for `CCC(=O)Nc1ccc2nn(-c3ccc(F)cc3)nc2c1`: -3.58%; for `Cc1ccc(-c2nn(-c3ccccc3)cc2/C=C2\SC(=S)N(CCCCCC(=O)O)C2=O)o1`: 66.1% (active). The value for `CC1CCCN(C(=O)Cn2c(=O)oc3cc(S(=O)(=O)N4CCCCC4C)ccc32)C1` (stereo not drawn) was -0.78%; that for `CC1COc2ccccc2N1S(=O)(=O)c1ccccc1` (stereo not drawn) was -12.8%; that for `CN1CCN(CCCNC(=O)c2ccc(/C=C3\Oc4ccccc4N(Cc4ccc(Cl)cc4)C3=O)cc2)CC1` was 119% (active).

For the compound `CCN(CC(=O)NCC(=O)Nc1cccc(C)c1C)Cc1ccccc1`, the inhibition was 1.96%. As for `COc1ccc(CN2CN(C3CCCC3)CSC2=S)cc1`, the inhibition is -9.41%. The same measure for `Cn1c2ccccc2c2cc(/C=C(\NC(=O)c3ccccc3)C(=O)NCC(=O)O)ccc21`: 60.8% (active); for `CCC(C)N1C(=O)S/C(=C/c2ccc(Sc3nc4ccccc4[nH]3)o2)C1=O` (stereo not drawn): 4.54%.

Consider `CCCC(=O)n1nc(NCc2ccc(OC)cc2)nc1NCc1ccc(OC)cc1`, for which the inhibition is 0.03%.
